These results are taken from ChEMBL document CHEMBL2321871, “A novel class of oral direct renin inhibitors: highly potent 3,5-disubstituted piperidines bearing a tricyclic p3-p1 pharmacophore” (J Med Chem, 2013).

Data set [1] concerns the target T1, Renin (Homo sapiens, UniProt P00797).
T1 sequence (P00797 whole entry): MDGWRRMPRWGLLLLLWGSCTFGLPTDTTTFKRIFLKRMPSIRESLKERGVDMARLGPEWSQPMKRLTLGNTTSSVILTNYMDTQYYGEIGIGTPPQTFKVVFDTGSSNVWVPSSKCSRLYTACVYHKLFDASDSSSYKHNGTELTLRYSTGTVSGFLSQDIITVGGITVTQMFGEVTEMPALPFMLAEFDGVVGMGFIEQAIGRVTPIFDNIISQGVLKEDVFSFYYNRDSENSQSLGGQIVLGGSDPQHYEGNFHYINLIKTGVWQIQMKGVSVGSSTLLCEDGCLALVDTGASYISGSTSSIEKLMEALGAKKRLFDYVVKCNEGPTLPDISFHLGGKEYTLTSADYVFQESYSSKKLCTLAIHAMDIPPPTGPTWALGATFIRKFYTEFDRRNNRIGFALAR
The experiment in a line: Inhibition of human recombinant renin using fluorescence-quenched (RE(EDANS)IHPFHLVIHTK(Dabcyl)R as substrate incubated for 1 hr prior to substrate addition measured after 1 hr by fluorescence polarization assay. In general terms: Polarisation of emitted light reports the rotation of a fluorescent probe.

The subject of data set [2] is Rattus norvegicus. The experiment in a line: Antihypertensive activity in po dosed telemetered hypertensive double-transgenic rat model expressing human renin and angiotensinogen assessed as reduction of mean arterial blood pressure. As to conditions: Artery. Type of data set: functional, organism-based. In short, it runs like this:
(§1)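 Telemetered hypertensive double-transgenic rats given a single oral dose (6 or 30 mg/kg); mean arterial blood pressure monitored for maximal reduction from pre-treatment baseline and time to 50% recovery to baseline.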

The nature of data set [3]: Inhibition of human recombinant pepsin A expressed in Escherichia coli using fluorescence-quenched Dabcyl-E-R-Nle-F-L-S-F-P-EDANS as substrate incubated for 1 hr prior to substrate addition measured after 1 hr by fluorescence polarization assay.
Data set [4] can be described thus: Cmax in Sprague-Dawley rat at 6 mg/kg, po by HPLC analysis. The format is ADME, organism-based. Also on record: dose 6 mg/kg, route oral. As to conditions: in vivo. The procedure, abridged: (§2)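 Fed Sprague–Dawley rats dosed at 2 mg/kg i.v. and 6 mg/kg p.o.; plasma levels followed over 24 h to derive oral AUC(0-24 h), Cmax, t1/2, plasma clearance, Vdss and oral bioavailability.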

Data set [5] deals with Rattus norvegicus. Description: Antihypertensive activity in telemetered hypertensive double-transgenic rat model expressing human renin and angiotensinogen assessed as reduction of mean arterial blood pressure at 30 mg/kg, po. The format is functional, Artery. The procedure, abridged:
as §1

The target in data set [6] is T1, Renin. Description: Inhibition of human plasma renin.
A further data set concerns the target T2, Cathepsin E (Homo sapiens, UniProt P14091).
T2 sequence (P14091 whole entry): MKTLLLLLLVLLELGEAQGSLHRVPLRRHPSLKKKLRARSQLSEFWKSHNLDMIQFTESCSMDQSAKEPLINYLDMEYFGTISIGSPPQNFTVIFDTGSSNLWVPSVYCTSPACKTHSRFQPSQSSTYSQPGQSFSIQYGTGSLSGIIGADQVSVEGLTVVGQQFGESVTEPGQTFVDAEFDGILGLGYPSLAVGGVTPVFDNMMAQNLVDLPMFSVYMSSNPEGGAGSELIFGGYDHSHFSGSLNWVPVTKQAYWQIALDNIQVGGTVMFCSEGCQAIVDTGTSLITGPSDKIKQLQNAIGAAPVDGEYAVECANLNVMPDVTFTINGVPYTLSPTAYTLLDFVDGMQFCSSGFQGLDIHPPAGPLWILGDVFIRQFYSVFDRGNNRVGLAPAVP
Description: Inhibition of human recombinant cathepsin E expressed in Escherichia coli using fluorescence-quenched Ac-E-D(EDANS)-KPILFFRLG-K(Dabcyl)-E-Amid as substrate incubated for 1 hr prior to substrate addition measured after 1 hr by fluorescence polarization assay.

The target in another data set is Beta-secretase 1 (Homo sapiens, UniProt P56817). The experiment in a line: Inhibition of human recombinant BACE1 expressed in baculovirus-infected SF9 cells using fluorescence-quenched RE(EDANS)-EVNLDAEF-K(DABSYL)-R as substrate incubated for 1 hr prior to substrate addition measured after 1 hr by fluorescence polarization assay.
Sequence of Beta-secretase 1 (P56817 whole entry): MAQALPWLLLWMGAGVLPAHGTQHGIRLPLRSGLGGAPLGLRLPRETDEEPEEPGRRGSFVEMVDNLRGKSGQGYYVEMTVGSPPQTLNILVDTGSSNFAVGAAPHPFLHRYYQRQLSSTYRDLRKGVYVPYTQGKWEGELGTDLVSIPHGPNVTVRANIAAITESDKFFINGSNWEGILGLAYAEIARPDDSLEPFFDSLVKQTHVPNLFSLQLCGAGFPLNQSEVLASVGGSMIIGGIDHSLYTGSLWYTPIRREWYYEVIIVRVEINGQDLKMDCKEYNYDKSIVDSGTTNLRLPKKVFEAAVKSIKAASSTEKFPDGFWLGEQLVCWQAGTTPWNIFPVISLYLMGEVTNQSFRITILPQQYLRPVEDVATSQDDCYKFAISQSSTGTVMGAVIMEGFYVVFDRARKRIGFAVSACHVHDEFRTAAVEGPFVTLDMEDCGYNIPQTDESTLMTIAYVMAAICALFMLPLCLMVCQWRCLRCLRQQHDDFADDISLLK
Data set [7] concerns Rattus norvegicus. Description: Antihypertensive activity in telemetered hypertensive double-transgenic rat model expressing human renin and angiotensinogen assessed as reduction of mean arterial blood pressure at 6 mg/kg, po. Type of data set: functional, Artery. In short, it runs like this: as §1
Another data set deals with T3, Beta-secretase 2 (Homo sapiens, UniProt Q9Y5Z0).
T3 sequence (Q9Y5Z0 whole entry): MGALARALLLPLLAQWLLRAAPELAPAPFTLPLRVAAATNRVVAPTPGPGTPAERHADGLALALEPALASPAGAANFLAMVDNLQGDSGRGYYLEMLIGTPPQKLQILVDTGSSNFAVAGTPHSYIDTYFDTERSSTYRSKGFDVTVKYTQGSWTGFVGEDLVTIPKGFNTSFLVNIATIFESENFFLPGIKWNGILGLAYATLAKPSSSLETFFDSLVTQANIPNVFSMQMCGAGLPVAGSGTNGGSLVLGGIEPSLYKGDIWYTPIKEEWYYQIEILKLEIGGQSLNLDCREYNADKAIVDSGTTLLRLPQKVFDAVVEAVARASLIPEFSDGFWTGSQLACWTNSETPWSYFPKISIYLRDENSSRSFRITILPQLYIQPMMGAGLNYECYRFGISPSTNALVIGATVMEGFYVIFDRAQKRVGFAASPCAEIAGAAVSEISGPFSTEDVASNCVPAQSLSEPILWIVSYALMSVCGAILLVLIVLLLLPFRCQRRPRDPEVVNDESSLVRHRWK
Description: Inhibition of human recombinant BACE2 expressed in baculovirus-infected SF9 cells using fluorescence-quenched RE(EDANS)-EVNLDAEF-K(DABSYL)-R as substrate incubated for 1 hr prior to substrate addition measured after 1 hr by fluorescence polarization assay.

Data set [8] can be described thus: Half life in Sprague-Dawley rat at 2 mg/kg, iv and 6 mg/kg, po by HPLC analysis. Type of data set: ADME, organism-based. Particulars: in vivo. The procedure, abridged: as §2
Data set [9] deals with Rattus norvegicus. The experiment in a line: Antihypertensive activity in telemetered hypertensive double-transgenic rat model expressing human renin angiotensinogen assessed as time required for 50 % recovery at 6 mg/kg, po. The format is functional. The procedure, abridged:
as §1

Data set [10] can be described thus: Plasma clearance in Sprague-Dawley rat at 2 mg/kg, iv and 6 mg/kg, po by HPLC analysis. Type of data set: ADME, organism-based. In short, it runs like this:
as §2

The target in another data set is T4, Gastricsin (Homo sapiens, UniProt P20142).
T4 sequence (P20142 whole entry): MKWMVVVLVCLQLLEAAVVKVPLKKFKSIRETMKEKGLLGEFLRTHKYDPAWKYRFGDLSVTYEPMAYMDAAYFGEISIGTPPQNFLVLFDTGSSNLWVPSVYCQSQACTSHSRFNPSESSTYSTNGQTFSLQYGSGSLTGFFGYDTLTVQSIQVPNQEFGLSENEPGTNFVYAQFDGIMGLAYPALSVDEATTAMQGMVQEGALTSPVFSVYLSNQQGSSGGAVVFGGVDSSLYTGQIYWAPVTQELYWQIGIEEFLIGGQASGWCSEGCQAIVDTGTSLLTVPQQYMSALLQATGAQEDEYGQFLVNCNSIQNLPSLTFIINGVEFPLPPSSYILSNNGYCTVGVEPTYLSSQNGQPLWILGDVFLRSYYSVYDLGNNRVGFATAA
Description: Inhibition of human recombinant pepsin C expressed in Escherichia coli using fluorescence-quenched Dabcyl-E-R-Nle-F-L-S-F-P-EDANS as substrate incubated for 1 hr prior to substrate addition measured after 1 hr by fluorescence polarization assay.

In data set [11] the test system is Rattus norvegicus. Description: Antihypertensive activity in telemetered hypertensive double-transgenic rat model expressing human renin angiotensinogen assessed as time required for 50 % recovery at 30 mg/kg, po. The format is functional. The procedure, abridged: as §1
Data set [12] in a line: Volume of distribution at steady state in Sprague-Dawley rat at 2 mg/kg, iv and 6 mg/kg, po by HPLC analysis. Type of data set: ADME, organism-based. Particulars: in vivo, read-out: Vdss. In short, it runs like this: as §2
The next data set deals with Cytochrome P450 3A4 (Homo sapiens, UniProt P08684). The experiment in a line: Time dependent inhibition of CYP3A4 (unknown origin). Type of data set: ADME. As to conditions: TDE = time-dependent effect.
Sequence of Cytochrome P450 3A4 (P08684 whole entry): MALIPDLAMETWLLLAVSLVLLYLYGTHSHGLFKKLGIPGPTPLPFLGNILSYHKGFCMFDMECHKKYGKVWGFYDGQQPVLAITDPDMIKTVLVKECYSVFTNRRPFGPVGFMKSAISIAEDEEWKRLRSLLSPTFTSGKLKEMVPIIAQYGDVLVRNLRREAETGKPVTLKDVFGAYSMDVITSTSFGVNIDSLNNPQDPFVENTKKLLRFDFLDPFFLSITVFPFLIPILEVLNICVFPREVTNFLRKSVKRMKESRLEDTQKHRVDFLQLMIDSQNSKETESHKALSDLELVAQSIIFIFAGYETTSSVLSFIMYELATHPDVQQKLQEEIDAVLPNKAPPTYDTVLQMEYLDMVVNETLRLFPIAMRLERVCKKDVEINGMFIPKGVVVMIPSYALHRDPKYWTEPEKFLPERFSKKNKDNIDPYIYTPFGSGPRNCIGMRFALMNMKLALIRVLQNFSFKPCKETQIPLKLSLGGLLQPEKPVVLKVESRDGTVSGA
A short description of data set [13]: AUC (0 to 24 hrs) in Sprague-Dawley rat at 6 mg/kg, po by HPLC analysis. Type of data set: ADME, organism-based. More on the design: time < 24 hr, dose 6 mg/kg, route oral. Particulars: plasma. In short, it runs like this:
as §2

Data set [14] in a line: Oral bioavailability in Sprague-Dawley rat at 6 mg/kg by HPLC analysis. Type of data set: ADME, organism-based. Particulars: in vivo. In short, it runs like this:
as §2

A further data set concerns the target Cathepsin D (Homo sapiens, UniProt P07339). Description: Inhibition of human recombinant cathepsin D expressed in baculovirus-infected SF9 cells using fluorescence-quenched Ac-E-D(EDANS)-KPILFFRLG-K(Dabcyl)-E-Amid as substrate incubated for 1 hr prior to substrate addition measured after 1 hr by fluorescence polarization assay.
Data set [15] addresses T1, Renin. The experiment in a line: Binding affinity to human recombinant renin by NMR titration analysis.
Another data set deals with T5, Renin (Homo sapiens) (UniProt P00797).
T5 sequence (whole entry): T1 sequence (P00797 whole entry)
Description: Inhibition of human recombinant renin using fluorescence-quenched (RE(EDANS)IHPFHLVIHTK(Dabcyl)R as substrate at 100 uM incubated for 1 hr prior to substrate addition measured after 1 hr by fluorescence polarization assay.

Sequence of Cathepsin D (P07339 65-162 limits assumed): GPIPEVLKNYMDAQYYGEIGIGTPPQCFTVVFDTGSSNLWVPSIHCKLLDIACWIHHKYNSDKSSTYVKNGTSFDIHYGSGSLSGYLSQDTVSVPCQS
Sequence of Cathepsin D (P07339 169-412 limits assumed): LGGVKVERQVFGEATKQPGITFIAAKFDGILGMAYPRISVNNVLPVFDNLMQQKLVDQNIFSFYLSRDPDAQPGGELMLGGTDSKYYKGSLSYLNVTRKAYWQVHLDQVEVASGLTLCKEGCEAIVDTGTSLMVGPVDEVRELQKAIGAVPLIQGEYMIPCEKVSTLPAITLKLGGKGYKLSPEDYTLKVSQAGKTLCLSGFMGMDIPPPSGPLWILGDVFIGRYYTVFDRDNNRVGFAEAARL

Usually IC50 stands for the point on the concentration scale where inhibition reaches its midpoint. As to `Cc1ccc(S(=O)(=O)N[C@H]2CNC[C@@H](C(=O)NCC3c4ccccc4Oc4ccccc43)C2)cc1` (racemic), the IC50 on Renin [1] amounted to 0.09 µM.
Consider `Cc1ccc(S(=O)(=O)N[C@@H]2CNC[C@H](C(=O)NCC(c3ccccc3)c3ccccc3)C2)cc1`, for which, on Renin [1], the IC50 was over 30 µM.
For the compound `COCCCCC1(CNC(=O)[C@@H]2CNC[C@H](NS(=O)(=O)c3ccc(C)cc3)C2)c2ccccc2Oc2ccccc21` [listing 1 of 2 here], the Activity entry with Rattus norvegicus [2] is “Dose-dependent effect”.
Broadly, the Cmax is the peak of the concentration-time curve. The half-life is the time needed for the level to fall by half in the phase considered. A word on the AUC(0-t): it is the area under the concentration-time curve up to a stated or last time point. Low readings indicate less exposure, high ones more exposure. As usually defined, the bioavailability is dose-corrected exposure relative to a reference, in per cent. Lower therefore signals little systemic uptake. As to `COCCCCC1(CNC(=O)[C@@H]2CNC[C@H](NS(=O)(=O)c3ccc(C)cc3)C2)c2ccccc2Oc2ccccc21` [listing 2 of 2 here], the IC50 in data set [3] was over 30 µM; at Renin [6], 0.025 µM; at Cathepsin E, over 30 µM; at Beta-secretase 1, over 30 µM; at Beta-secretase 2, over 30 µM; on Gastricsin, over 30 µM. The IC50 on Renin [1] is 0.003 µM; on Cathepsin D it was over 30 µM. The same compound yielded a Cmax in data set [4] of 222 nM. The Activity is on record as 58 mmHg in the data set on Rattus norvegicus [5] and 28 mmHg in the data set with Rattus norvegicus [7]. In data set [8], the half-life was 2.3 h. Further, the Time was 3.1 h in the data set on Rattus norvegicus [9] and 7.8 h in the data set on Rattus norvegicus [11]. Besides, the clearance in data set [10] is 43.3 mL/min/kg. The Vd in data set [12] came out at 5.3 L/kg. For the same compound, the “inhibition (INH)” value against Cytochrome P450 3A4 was “tde”. In addition, the AUC(0-t) at 24 h in data set [13] is 0.75 µM·h. In [14], the bioavailability was found to be 18%.
Regarding `COCCCCC1(CNC(=O)[C@H]2CNC[C@@H](NS(=O)(=O)c3ccc(C)cc3)C2)c2ccccc2Oc2ccccc21`, on Renin [1], the half-inhibitory concentration (IC50) worked out at 0.5 µM.
Consider `COCCCCC1(CNC(=O)C2CCCNC2)c2ccccc2Oc2ccccc21` (racemic), for which the IC50 on Renin [1] stood at 4 µM.
`COCCCCC1(CNC(=O)[C@@H]2CNC[C@H](NS(=O)(=O)c3ccc(C)cc3)C2)c2ccccc2Oc2ccccc21` (racemic): at Renin [1], the IC50 is 0.004 µM.
For orientation: Kd means the equilibrium constant for the complex coming apart. Turning to `CC(O)CN1CC2c3ccccc3Nc3ccccc3C2C1` (racemic), the IC50 on Renin [1] was over 100 µM. The Kd on Renin [15] is over 500 µM.
The corresponding values for `OC(CC1c2ccccc2Sc2ccccc21)CN1CCCC1` (racemic) are over 100 µM and over 500 µM.
Broadly, the inhibition is the relative decrease from the control value, in per cent. As to `O=C(NCC1c2ccccc2Oc2ccccc21)C1CCCNC1` (racemic), the inhibition on Renin (Homo sapiens) worked out at 0%.
Take `Cc1ccc(S(=O)(=O)N[C@H]2CNC[C@@H](C(=O)NCC(c3ccccc3)c3ccccc3)C2)cc1` (racemic): the half-maximal inhibitory concentration (IC50) on Renin [1] amounted to 1.2 µM.
The same measure, in the same setting: then `Cc1ccc(S(=O)(=O)N[C@H]2CNC[C@@H](C(=O)NCC(c3ccccc3)c3ccccc3)C2)cc1`, with 0.5 µM.
